This data set in a line: Cytotoxicity against human HuH7 cells assessed as reduction in cell viability by MTS assay. In kind it is cell-based, Huh-7. The essentials:
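Viability of Huh-7 cells was read by MTS assay.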
A general note: Formazan colour is commonly taken as a measure of viable cells.

Where only a bound is given, the exact number is not on record here.

By CC50 is commonly meant the concentration that lowers cell viability or growth by half. For the compound `O=C(N[C@@H](C(=O)N1CCC[C@H]1c1ncc(-c2ccc(-c3ccc(-c4cnc([C@@H]5CCCN5C(=O)[C@H](NC(=O)c5ccoc5)c5ccccc5)s4)cc3)cc2)s1)c1ccccc1)c1ccoc1`, the 50% cytotoxic concentration (CC50) is greater than 50 µM.

For the compound `O=C(N[C@@H](C(=O)N1CCC[C@H]1c1ncc(-c2ccc(-c3ccc(-c4cnc([C@@H]5CCCN5C(=O)[C@H](NC(=O)C5CCCCC5)c5ccccc5)s4)cc3)cc2)s1)c1ccccc1)C1CCCCC1`, the CC50 is greater than 50 µM.

For `CCCCC(=O)N[C@H](C(=O)N1CCC[C@H]1c1ncc(-c2ccc(-c3ccc(-c4cnc([C@@H]5CCCN5C(=O)[C@H](NC(=O)CCCC)c5ccccc5)s4)cc3)cc2)s1)c1ccccc1`, the CC50 was greater than 50 µM.

In the case of `O=C(N[C@H](C(=O)N1CCC[C@H]1c1ncc(-c2ccc(-c3ccc(-c4cnc([C@@H]5CCCN5C(=O)[C@H](NC(=O)C5CCCCC5)c5ccccc5)s4)cc3)cc2)s1)c1ccccc1)C1CCCCC1`, the cytotoxic concentration (CC50) is greater than 50 µM.

In the case of `O=C(N[C@H](C(=O)N1CCC[C@H]1c1ncc(-c2ccc(-c3ccc(-c4cnc([C@@H]5CCCN5C(=O)[C@H](NC(=O)C5CCC5)c5ccccc5)s4)cc3)cc2)s1)c1ccccc1)C1CCC1`, the CC50 is greater than 50 µM.

In the case of `CCCCCC(=O)N[C@@H](C(=O)N1CCC[C@H]1c1ncc(-c2ccc(-c3ccc(-c4cnc([C@@H]5CCCN5C(=O)[C@H](NC(=O)CCCCC)c5ccccc5)s4)cc3)cc2)s1)c1ccccc1`, the cytotoxic concentration (CC50) was greater than 50 µM.

In the case of `O=C(N[C@@H](C(=O)N1CCC[C@H]1c1ncc(-c2ccc(-c3ccc(-c4cnc([C@@H]5CCCN5C(=O)[C@H](NC(=O)C5CCCC5)c5ccccc5)s4)cc3)cc2)s1)c1ccccc1)C1CCCC1`, the CC50 is greater than 50 µM.

In the case of `O=C(CCN1CCOCC1)N[C@@H](C(=O)N1CCC[C@H]1c1ncc(-c2ccc(-c3ccc(-c4cnc([C@@H]5CCCN5C(=O)[C@H](NC(=O)CCN5CCOCC5)c5ccccc5)s4)cc3)cc2)s1)c1ccccc1`, the CC50 was greater than 50 µM.

Turning to `O=C(N[C@@H](C(=O)N1CCC[C@H]1c1ncc(-c2ccc(-c3ccc(-c4cnc([C@@H]5CCCN5C(=O)[C@H](NC(=O)c5ccccn5)c5ccccc5)s4)cc3)cc2)s1)c1ccccc1)c1ccccn1`, the cytotoxic concentration (CC50) was greater than 50 µM.

On to `COC(=O)N[C@@H](C)C(=O)N1CCC[C@H]1c1ncc(-c2ccc(-c3ccc(-c4cnc([C@@H]5CCCN5C(=O)[C@H](C)NC(=O)OC)s4)cc3)cc2)s1`, for which the CC50 is greater than 50 µM.

Turning to `CCCC[C@@H](NC(=O)C1CC1)C(=O)N1CCC[C@H]1c1ncc(-c2ccc(-c3ccc(-c4cnc([C@@H]5CCCN5C(=O)[C@@H](CCCC)NC(=O)C5CC5)s4)cc3)cc2)s1`, the CC50 was greater than 50 µM.

Turning to `O=C(N[C@H](C(=O)N1CCC[C@H]1c1ncc(-c2ccc(-c3ccc(-c4cnc([C@@H]5CCCN5C(=O)[C@H](NC(=O)c5cccnc5)c5ccccc5)s4)cc3)cc2)s1)c1ccccc1)c1cccnc1`, the CC50 is greater than 50 µM.

Consider `O=C(N[C@@H](C(=O)N1CCC[C@H]1c1ncc(-c2ccc(-c3ccc(-c4cnc([C@@H]5CCCN5C(=O)[C@H](NC(=O)C5CCC5)c5ccccc5)s4)cc3)cc2)s1)c1ccccc1)C1CCC1`, for which the CC50 was greater than 50 µM.

For `COC(=O)N[C@H](C(=O)N1CCC[C@H]1c1ncc(-c2ccc(-c3ccc(-c4cnc([C@@H]5CCCN5C(=O)[C@@H](NC(=O)OC)C(C)(C)C)s4)cc3)cc2)s1)C(C)(C)C`, the CC50 is greater than 50 µM.

Consider `O=C(N[C@H](C(=O)N1CCC[C@H]1c1ncc(-c2ccc(-c3ccc(-c4cnc([C@@H]5CCCN5C(=O)[C@H](NC(=O)N5CCCC5)c5ccccc5)s4)cc3)cc2)s1)c1ccccc1)N1CCCC1`, for which the CC50 was greater than 50 µM.

With `CCC[C@@H](NC(=O)C1CC1)C(=O)N1CCC[C@H]1c1ncc(-c2ccc(-c3ccc(-c4cnc([C@@H]5CCCN5C(=O)[C@@H](CCC)NC(=O)C5CC5)s4)cc3)cc2)s1`, the CC50 was greater than 50 µM.

`O=C(CCN1CCOCC1)N[C@H](C(=O)N1CCC[C@H]1c1ncc(-c2ccc(-c3ccc(-c4cnc([C@@H]5CCCN5C(=O)[C@H](NC(=O)CCN5CCOCC5)c5ccccc5)s4)cc3)cc2)s1)c1ccccc1`: the half-maximal cytotoxic concentration (CC50) was greater than 50 µM.

For the compound `O=C(N[C@@H](C(=O)N1CCC[C@H]1c1ncc(-c2ccc(-c3ccc(-c4cnc([C@@H]5CCCN5C(=O)[C@H](NC(=O)N5CCCC5)c5ccccc5)s4)cc3)cc2)s1)c1ccccc1)N1CCCC1`, the CC50 was greater than 50 µM.

In the case of `CN(C)CCC(=O)N[C@@H](C(=O)N1CCC[C@H]1c1ncc(-c2ccc(-c3ccc(-c4cnc([C@@H]5CCCN5C(=O)[C@H](NC(=O)CCN(C)C)c5ccccc5)s4)cc3)cc2)s1)c1ccccc1`, the CC50 is greater than 50 µM.

Regarding `CC[C@H](NC(=O)OC)C(=O)N1CCC[C@H]1c1ncc(-c2ccc(-c3ccc(-c4cnc([C@@H]5CCCN5C(=O)[C@H](CC)NC(=O)OC)s4)cc3)cc2)s1`, the 50% cytotoxic concentration (CC50) was greater than 50 µM.

In the case of `O=C(CCN1CCCC1)N[C@H](C(=O)N1CCC[C@H]1c1ncc(-c2ccc(-c3ccc(-c4cnc([C@@H]5CCCN5C(=O)[C@H](NC(=O)CCN5CCCC5)c5ccccc5)s4)cc3)cc2)s1)c1ccccc1`, the half-maximal cytotoxic concentration (CC50) was greater than 50 µM.

In the case of `O=C(N[C@H](C(=O)N1CCC[C@H]1c1ncc(-c2ccc(-c3ccc(-c4cnc([C@@H]5CCCN5C(=O)[C@H](NC(=O)N5CCOCC5)c5ccccc5)s4)cc3)cc2)s1)c1ccccc1)N1CCOCC1`, the CC50 is greater than 50 µM.

As to `O=C(Cc1ccccc1)N[C@@H](C(=O)N1CCC[C@H]1c1ncc(-c2ccc(-c3ccc(-c4cnc([C@@H]5CCCN5C(=O)[C@H](NC(=O)Cc5ccccc5)c5ccccc5)s4)cc3)cc2)s1)c1ccccc1`, the 50% cytotoxic concentration (CC50) is greater than 50 µM.

`CCC[C@H](NC(=O)OC)C(=O)N1CCC[C@H]1c1ncc(-c2ccc(-c3ccc(-c4cnc([C@@H]5CCCN5C(=O)[C@H](CCC)NC(=O)OC)s4)cc3)cc2)s1`: the half-maximal cytotoxic concentration (CC50) is greater than 50 µM.

With `O=C(N[C@@H](C(=O)N1CCC[C@H]1c1ncc(-c2ccc(-c3ccc(-c4cnc([C@@H]5CCCN5C(=O)[C@H](NC(=O)c5cccs5)c5ccccc5)s4)cc3)cc2)s1)c1ccccc1)c1cccs1`, the half-maximal cytotoxic concentration (CC50) is greater than 50 µM.

For the compound `O=C(CCN1CCCC1)N[C@@H](C(=O)N1CCC[C@H]1c1ncc(-c2ccc(-c3ccc(-c4cnc([C@@H]5CCCN5C(=O)[C@H](NC(=O)CCN5CCCC5)c5ccccc5)s4)cc3)cc2)s1)c1ccccc1`, the half-maximal cytotoxic concentration (CC50) is greater than 50 µM.

Turning to `CN1CCN(CCC(=O)N[C@H](C(=O)N2CCC[C@H]2c2ncc(-c3ccc(-c4ccc(-c5cnc([C@@H]6CCCN6C(=O)[C@H](NC(=O)CCN6CCN(C)CC6)c6ccccc6)s5)cc4)cc3)s2)c2ccccc2)CC1`, the CC50 is greater than 50 µM.

Take `CN1CCN(CCC(=O)N[C@@H](C(=O)N2CCC[C@H]2c2ncc(-c3ccc(-c4ccc(-c5cnc([C@@H]6CCCN6C(=O)[C@H](NC(=O)CCN6CCN(C)CC6)c6ccccc6)s5)cc4)cc3)s2)c2ccccc2)CC1`: the CC50 is greater than 50 µM.

In the case of `CC(C)C(=O)N[C@@H](C(=O)N1CCC[C@H]1c1ncc(-c2ccc(-c3ccc(-c4cnc([C@@H]5CCCN5C(=O)[C@H](NC(=O)C(C)C)c5ccccc5)s4)cc3)cc2)s1)c1ccccc1`, the CC50 is greater than 50 µM.

As for `C[C@@H](NC(=O)C1CC1)C(=O)N1CCC[C@H]1c1ncc(-c2ccc(-c3ccc(-c4cnc([C@@H]5CCCN5C(=O)[C@@H](C)NC(=O)C5CC5)s4)cc3)cc2)s1`, the CC50 is greater than 50 µM.

Regarding `CC(C)[C@H](NC(=O)Oc1ccccc1)C(=O)N1CCC[C@H]1c1ncc(-c2ccc(-c3ccc(-c4cnc([C@@H]5CCCN5C(=O)[C@@H](NC(=O)Oc5ccccc5)C(C)C)s4)cc3)cc2)s1`, the CC50 was greater than 50 µM.

On to `O=C(N[C@H](C(=O)N1CCC[C@H]1c1ncc(-c2ccc(-c3ccc(-c4cnc([C@@H]5CCCN5C(=O)[C@H](NC(=O)c5cccs5)c5ccccc5)s4)cc3)cc2)s1)c1ccccc1)c1cccs1`, for which the CC50 is greater than 50 µM.
